Measured values as given in ChEMBL document CHEMBL1275449, “Potent in vitro antifungal activities of naturally occurring acetylenic acids” (Antimicrob Agents Chemother, 2008).
Calls of active or inactive are those of the source.

Tests used:
[1] = test system: Candida albicans; test: Antifungal activity against Fluconazole resistant Candida albicans isolate 17 at 178.6 uM after 48 hrs by CLSI method; type: functional, organism-based
Outline: (§1)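 Candida in CLSI broth microdilution. Saline colony suspension set to 1.5 × 10³ CFU/ml (final) in MOPS-buffered RPMI 1640, pH 7.0. Test agent given as twofold serial dilutions in 20% DMSO-saline, duplicate wells. 35°C for 48 h. Growth read as OD530 before and after incubation. Percent inhibition scored at the highest test concentration.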

[2] = test system: Cryptococcus neoformans; test: Antifungal activity against Cryptococcus neoformans ATCC 90113 at 178.6 uM after 72 hrs by CLSI method; type: functional, organism-based
Outline: (§2)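 SD broth replaced RPMI because growth in RPMI was poor; other CLSI conditions were kept. Inoculum was 1.5 × 10³ CFU/ml from colonies on SD agar, checked by plating. Twofold serial dilutions (11 concentrations) in 20% DMSO-saline were tested in duplicate. OD530 was read before and after incubation at 35°C for 72 h. Percent growth gave IC50; the MIC is the lowest concentration with no detectable growth.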

[3] = test system: SK-MEL; test: Cytotoxicity against human SK-MEL cells up to 32 uM by neutral red method; type: cell-based
Outline: (§3)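 Neutral red uptake cytotoxicity, top concentration 32 μM.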

[4] = test system: Trichophyton mentagrophytes; test: Antifungal activity against Trichophyton mentagrophytes ATCC MYA-4439 by CLSI method; type: functional, organism-based
Outline: (§4)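 Growth scraped from 1- to 6-week-old potato dextrose slants and filtered through Miracloth. Diluted in 5% Alamar blue-RPMI 1640 (MOPS pH 7.0) to 2.7 × 10⁴ CFU/ml. Eleven twofold dilutions in duplicate. Fluorescence at 544 nm excitation/590 nm emission read before and after 35°C, 5 days. IC50 fitted from percent growth. MIC taken as no detectable growth; MFC from clear or blue wells plated on PD agar.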

[5] = test system: Nakaseomyces glabratus; test: Antifungal activity against Candida glabrata ATCC 90030 at 178.6 uM after 48 hrs by CLSI method; type: functional, organism-based
Outline: (§5)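 Candida inocula came from 24–72-h SD agar colonies suspended in saline. They were diluted by OD630 standard curve into RPMI 1640 (0.2% dextrose, 0.03% glutamine, 0.165 M MOPS, pH 7.0) to 1.5 × 10³ CFU/ml. Compounds were run as 11 twofold dilutions in 20% DMSO-saline, in duplicate, at 35°C for 48 h, with OD530 read before and after. Percent growth at the top concentration, IC50, MIC, and MFC (SD agar plating) were derived.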

[6] = test system: Aspergillus fumigatus; test: Antifungal activity against Aspergillus fumigatus ATCC 90906 at 178.6 uM after 48 hrs by CLSI method; type: functional, organism-based
[7] = test system: Candida albicans; test: Antifungal activity against Candida albicans ATCC 32354 at 178.6 uM after 48 hrs by CLSI method; type: functional, organism-based; outline: as §5
[8] = test system: Trichophyton mentagrophytes; test: Antifungal activity against Trichophyton mentagrophytes ATCC 9533 at 178.6 uM after 5 days by CLSI method; type: functional, organism-based
[9] = test system: BT-549; test: Cytotoxicity against human BT549 cells up to 32 uM by neutral red method; type: cell-based; outline: as §3
[10] = test system: Cryptococcus neoformans; test: Antifungal activity against Cryptococcus neoformans ATCC 66031 after 72 hrs by CLSI method; type: functional, organism-based; settings: ATCC 66031, 72 h; outline: as §2
[11] = test system: Trichophyton rubrum; test: Antifungal activity against Trichophyton rubrum ATCC MYA-4438 by CLSI method; type: functional, organism-based; outline: as §4
[12] = test system: Candida albicans; test: Antifungal activity against Candida albicans ATCC 14053 at 178.6 uM after 48 hrs by CLSI method; type: functional, organism-based
[13] = test system: Candida tropicalis; test: Antifungal activity against Candida tropicalis ATCC 750 at 178.6 uM after 48 hrs by CLSI method; type: functional, organism-based
Outline: (§6)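 Yeast suspensions made from 3-5 colonies off 24-72 h SD agar plates in saline. They were diluted by OD630 standard curve in RPMI 1640 (0.2% dextrose, 0.03% glutamine, 0.165 M MOPS, pH 7.0) to 1.5 × 10³ CFU/ml. Twofold dilutions (11 concentrations, 20% DMSO-saline) run in duplicate. OD530 read before and after 35°C, 48 h. Line values are top test concentrations; no-growth endpoints give MIC/MFC.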

[14] = test system: Aspergillus fumigatus; test: Antifungal activity against Aspergillus fumigatus ATCC 204305 at 178.6 uM after 48 hrs by CLSI method; type: functional, organism-based
[15] = test system: Aspergillus flavus; test: Antifungal activity against Aspergillus flavus ATCC 204304 at 178.6 uM after 48 hrs by CLSI method; type: functional, organism-based
[16] = test system: SK-OV-3; test: Cytotoxicity against human SKOV3 cells up to 32 uM by neutral red method; type: cell-based; outline: as §3
[17] = test system: Candida albicans; test: Antifungal activity against Candida albicans ATCC 200955 at 178.6 uM after 48 hrs by CLSI method; type: functional, organism-based; outline: as §5
[18] = test system: Cryptococcus neoformans; test: Antifungal activity against Cryptococcus neoformans ATCC 66031 at 178.6 uM after 72 hrs by CLSI method; type: functional, organism-based; outline: as §2
[19] = test system: Trichophyton mentagrophytes; test: Antifungal activity against Trichophyton mentagrophytes ATCC MYA-4439 at 178.6 uM after 5 days by CLSI method; type: functional, organism-based
[20] = test system: Pichia kudriavzevii; test: Antifungal activity against Candida krusei ATCC 6258 after 48 hrs by CLSI method; type: functional, organism-based; settings: ATCC 6258, 48 h; outline: as §5
[21] = test system: Candida albicans; test: Antifungal activity against Candida albicans ATCC 90028 at 178.6 uM after 48 hrs by CLSI method; type: functional, organism-based; outline: as §5
[22] = test system: Candida albicans; test: Antifungal activity against Candida albicans ATCC 60193 at 178.6 uM after 48 hrs by CLSI method; type: functional, organism-based; outline: as §5
[23] = test system: LLC-PK1; test: Cytotoxicity against pig LLC-PK1 cells up to 32 uM by neutral red method; type: cell-based, Sus scrofa; outline: as §3
[24] = test system: Trichophyton rubrum; test: Antifungal activity against Trichophyton rubrum ATCC MYA-4438 at 178.6 uM after 5 days by CLSI method; type: functional, organism-based
[25] = test system: KB; test: Cytotoxicity against human KB cells up to 32 uM by neutral red method; type: cell-based; outline: as §3
[26] = test system: Trichophyton rubrum; test: Antifungal activity against Trichophyton rubrum ATCC 10218 by CLSI method; type: functional, organism-based; outline: as §4
[27] = test system: Aspergillus niger; test: Antifungal activity against Aspergillus niger ATCC 16404 at 178.6 uM after 48 hrs by CLSI method; type: functional, organism-based
[28] = test system: Candida albicans; test: Antifungal activity against Fluconazole resistant Candida albicans isolate 1 at 178.6 uM after 48 hrs by CLSI method; type: functional, organism-based; outline: as §1
[29] = test system: Candida parapsilosis; test: Antifungal activity against Candida parapsilosis ATCC 22019 at 178.6 uM after 48 hrs by CLSI method; type: functional, organism-based; outline: as §6
[30] = test system: Vero; test: Cytotoxicity against African green monkey Vero cells up to 32 uM by neutral red method; type: cell-based; settings: chlorocebus sabaeus; outline: as §3
[31] = test system: Trichophyton rubrum; test: Antifungal activity against Trichophyton rubrum ATCC 10218 at 178.6 uM after 5 days by CLSI method; type: functional, organism-based

CCCCCCCCC#CCCCCCCCC(=O)O
80.2 µM: IC50 [11]
Non-toxic: Activity [3] | Activity [9] | Activity [16] | Activity [23] | Activity [25] | Activity [30]
inactive: Activity [1] | Activity [2] | Activity [5] | Activity [6] | Activity [7] | Activity [8] | Activity [12] | Activity [13] | Activity [14] | Activity [15] | Activity [17] | Activity [18] | Activity [19] | Activity [21] | Activity [22] | Activity [24] | Activity [27] | Activity [28] | Activity [29] | Activity [31]
> 179 µM: IC50 [4] | IC50 [10] | IC50 [20] | IC50 [26]
